Laboratory results reported in the M2OR odorant receptor database.
Where a chain is given by its changes, count along the chain named.

Tests used:
Details in all cases: stereoisomer not certain
[1] = tested on: T1, OR2A1 T73A R74C S168C
T1 sequence (whole entry): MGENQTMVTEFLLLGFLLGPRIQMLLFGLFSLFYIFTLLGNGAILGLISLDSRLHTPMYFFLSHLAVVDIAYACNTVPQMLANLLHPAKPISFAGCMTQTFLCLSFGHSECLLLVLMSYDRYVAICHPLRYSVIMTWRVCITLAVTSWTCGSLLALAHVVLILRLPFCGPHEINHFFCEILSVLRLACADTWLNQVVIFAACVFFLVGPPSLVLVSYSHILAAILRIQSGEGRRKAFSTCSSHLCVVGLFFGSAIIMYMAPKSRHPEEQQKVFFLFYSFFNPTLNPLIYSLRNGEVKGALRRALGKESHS
Procedure, shortened: (§1)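 Each entry records the cell line, G-protein, co-transfected protein and tags used. Methods varied with the source, often transient luciferase assays in mammalian cell lines. A receptor–molecule pair is called responsive (active) if the original authors judged its signal statistically different from baseline and non-responsive (inactive) otherwise.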

[2] = molecular target: T2, OR2A12 (Homo sapiens) (UniProt Q8NGT7)
T2 sequence (whole entry): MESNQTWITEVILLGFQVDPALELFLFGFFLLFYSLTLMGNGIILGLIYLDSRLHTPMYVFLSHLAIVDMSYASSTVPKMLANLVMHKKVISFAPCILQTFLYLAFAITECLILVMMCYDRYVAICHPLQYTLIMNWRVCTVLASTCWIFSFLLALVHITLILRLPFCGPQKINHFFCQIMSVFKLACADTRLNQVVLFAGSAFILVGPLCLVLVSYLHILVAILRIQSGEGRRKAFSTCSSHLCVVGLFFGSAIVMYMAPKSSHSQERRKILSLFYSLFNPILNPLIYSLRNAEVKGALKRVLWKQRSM
Procedure, shortened: as §1

[3] = molecular target: T3, OR2A14 (Homo sapiens) (UniProt Q96R47)
T3 sequence (whole entry): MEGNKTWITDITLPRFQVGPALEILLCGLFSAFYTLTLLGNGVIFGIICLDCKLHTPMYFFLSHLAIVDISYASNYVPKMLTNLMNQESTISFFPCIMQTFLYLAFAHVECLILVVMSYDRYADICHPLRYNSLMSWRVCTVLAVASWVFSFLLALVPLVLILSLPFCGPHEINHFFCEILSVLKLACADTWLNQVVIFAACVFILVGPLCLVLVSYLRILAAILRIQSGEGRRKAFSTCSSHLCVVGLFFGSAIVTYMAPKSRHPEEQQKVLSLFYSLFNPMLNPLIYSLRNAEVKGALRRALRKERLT
Procedure, shortened: as §1

[4] = molecular target: T4, OR2A2 (Homo sapiens) (UniProt Q6IF42)
T4 sequence (whole entry): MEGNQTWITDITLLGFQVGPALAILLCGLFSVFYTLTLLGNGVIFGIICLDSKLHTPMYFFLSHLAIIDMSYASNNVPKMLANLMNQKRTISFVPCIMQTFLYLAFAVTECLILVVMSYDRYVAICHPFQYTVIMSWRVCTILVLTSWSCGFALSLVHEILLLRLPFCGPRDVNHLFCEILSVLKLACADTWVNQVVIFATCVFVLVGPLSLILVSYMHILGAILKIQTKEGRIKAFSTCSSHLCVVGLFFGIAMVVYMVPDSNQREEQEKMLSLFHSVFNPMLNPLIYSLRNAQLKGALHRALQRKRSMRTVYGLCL
Procedure, shortened: as §1

[5] = molecular target: T5, OR2A25 (Homo sapiens) (UniProt A4D2G3)
T5 sequence (whole entry): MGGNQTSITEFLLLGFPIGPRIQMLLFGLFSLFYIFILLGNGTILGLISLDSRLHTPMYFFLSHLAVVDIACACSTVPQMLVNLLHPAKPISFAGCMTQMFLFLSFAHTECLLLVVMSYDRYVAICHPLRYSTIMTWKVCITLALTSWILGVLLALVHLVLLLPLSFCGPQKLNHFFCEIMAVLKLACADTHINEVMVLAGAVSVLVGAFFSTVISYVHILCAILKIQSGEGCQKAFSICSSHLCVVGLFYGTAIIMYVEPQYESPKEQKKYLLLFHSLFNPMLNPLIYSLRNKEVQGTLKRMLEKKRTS
Procedure, shortened: as §1

[6] = tested on: T6, OR2A2
T6 sequence (whole entry): T4 sequence (whole entry) with F280L
Procedure, shortened: as §1

[7] = molecular target: T7, OR2A4 (Homo sapiens) (UniProt O95047)
T7 sequence (whole entry): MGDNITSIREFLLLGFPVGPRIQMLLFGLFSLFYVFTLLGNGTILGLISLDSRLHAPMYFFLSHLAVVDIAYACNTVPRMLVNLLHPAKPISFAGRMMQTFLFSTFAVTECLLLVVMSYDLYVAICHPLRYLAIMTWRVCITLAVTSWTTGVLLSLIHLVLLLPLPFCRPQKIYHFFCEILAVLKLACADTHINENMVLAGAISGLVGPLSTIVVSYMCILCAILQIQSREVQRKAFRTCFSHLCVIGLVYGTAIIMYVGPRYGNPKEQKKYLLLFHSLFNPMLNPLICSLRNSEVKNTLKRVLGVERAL
Procedure, shortened: as §1

[8] = molecular target: T8, OR2A5 (Homo sapiens) (UniProt Q96R48)
T8 sequence (whole entry): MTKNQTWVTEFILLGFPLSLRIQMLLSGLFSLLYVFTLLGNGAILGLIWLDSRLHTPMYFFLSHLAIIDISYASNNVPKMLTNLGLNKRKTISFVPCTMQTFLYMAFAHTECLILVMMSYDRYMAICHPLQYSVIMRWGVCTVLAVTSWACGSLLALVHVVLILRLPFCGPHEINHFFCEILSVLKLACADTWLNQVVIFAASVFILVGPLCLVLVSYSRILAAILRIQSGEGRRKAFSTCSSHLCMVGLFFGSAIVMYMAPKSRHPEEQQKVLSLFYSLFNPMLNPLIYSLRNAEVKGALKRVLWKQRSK
Procedure, shortened: as §1

[9] = tested on: T9, OR2A5 I126V A202S A255T
T9 sequence (whole entry): T8 sequence (whole entry) with I126V, A202S, A255T
Procedure, shortened: as §1

[10] = molecular target: T10, OR2A7 (Homo sapiens) (UniProt Q96R45)
T10 sequence (whole entry): T7 sequence (whole entry) with R9T, R238C, V250F
Procedure, shortened: as §1

Measured: odorant receptor agonist call

CCCCCCC=CCCC=O
inactive: [1] | [2] | [3] | [4] | [5] | [6] | [7] | [8] | [9] | [10]

C=C(C)C1CC=C(C)CC1 (stereo not drawn)
inactive: [10]

CCCCCCCCCCCCCCCC(=O)[O-].[H+]
inactive: [10]

CCCCOCC(C)O (stereo not drawn)
inactive: [10]

CCCCCC(=O)C(C)C(C)=O (stereo not drawn)
inactive: [2] | [3] | [4] | [5] | [7] | [8] | [10]

CC(C)=CCCC(C)=CCO
inactive: [10]

CCCCCCCCCCCCO
inactive: [10]

C=C1CCC2CC1C2(C)C (stereo not drawn)
active: [10]

CCCCCCCC(=O)OCC
inactive: [10]

CC(CO)CS (stereo not drawn)
inactive: [2] | [3] | [4] | [5] | [7] | [8] | [10]

CCC1OC(=O)C(O)=C1C (stereo not drawn)
inactive: [1] | [2] | [3] | [4] | [5] | [6] | [7] | [8] | [9] | [10]

CCCCCCCCCCCCCCCCCC(=O)[O-].[H+]
active: [10]

CC(C)=CCCC(C)=CCCC(C)=CCO
inactive: [10]

CCCCCCCCCCCC(=O)OCC
inactive: [10]

CC1=C(O)C(=O)C(C)O1 (stereo not drawn)
inactive: [1] | [2] | [3] | [4] | [5] | [6] | [7] | [8] | [9] | [10]

CCCO
inactive: [10]

CCCC(S)CCOC(C)=O (stereo not drawn)
inactive: [1] | [2] | [3] | [4] | [5] | [6] | [7] | [8] | [9] | [10]

CC1=C(O)C(=O)OC1C (stereo not drawn)
inactive: [1] | [2] | [3] | [4] | [5] | [6] | [7] | [8] | [9] | [10]

c1ccc2ncccc2c1
active: [5]

CCCCCC(S)C(C)CO (stereo not drawn)
inactive: [2] | [3] | [4] | [5] | [7] | [8] | [10]

CCCCC(S)C(C)CO (stereo not drawn)
inactive: [2] | [3] | [4] | [5] | [7] | [8] | [10]

CC1CCCCCCCCCCCCC(=O)C1 (stereo not drawn)
inactive: [2] | [3] | [4] | [5] | [7] | [8] | [10]

CCCCCCCCCCCCCC(=O)OCC
inactive: [10]

CCC1OC(C)=C(O)C1=O (stereo not drawn)
inactive: [1] | [2] | [3] | [4] | [5] | [6] | [7] | [8] | [9] | [10]

CC(=O)c1c(C)c([N+](=O)[O-])c(C(C)(C)C)c([N+](=O)[O-])c1C
inactive: [2] | [3] | [4] | [5] | [7] | [8] | [10]

Cc1cnc(C)c(C)n1
inactive: [1] | [2] | [3] | [4] | [5] | [6] | [7] | [8] | [9] | [10]

CCC(S)C(C)CO (stereo not drawn)
inactive: [2] | [3] | [4] | [5] | [7] | [8] | [10]

CC1=NC(C)C(C)S1 (stereo not drawn)
inactive: [1] | [2] | [3] | [4] | [5] | [6] | [7] | [8] | [9] | [10]

CC(C=O)Cc1ccc(C(C)(C)C)cc1 (stereo not drawn)
active: [10]
